Source: ChEMBL document CHEMBL4513216, “Probing the Open Global Health Chemical Diversity Library for Multistage-Active Starting Points for Next-Generation Antimalarials” (ACS Infect Dis, 2020)

Experiment: Toxicity liver stage against HepG2, at 10uM
Type: cell-based
Set-up: test concentration 10 uM, cell line HepG2-A16-CD81EGFP
Conditions: human, HepG2-A16-CD81EGFP cells; read-out: INHIBITION
Outline: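 Uninfected HepG2-A16-CD81EGFP cells, 3 × 10^3 per well, 1536-well, plated on prespotted compound at 10 μM final, parasite-free screening media added to match infected plates; puromycin 10 μM positive, DMSO 0.5% negative; run in parallel with 48 h PbLuc assay at 37 °C, 5% CO2; viability by CellTiter-Glo luminescence, normalized to controls.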

| Compound | cytotoxicity at 10 µM [%] |
| --- | --- |
| CNC(C)Cc1ccccc1Sc1ccc(O)cc1 (configuration not stated) | 2.73 |
| Cc1c(C(=O)O)sc2nc(Cc3ccccc3)nc(N)c12 | -0.924 |
| CN1CCC(N2CCN3C(=O)NC[C@H]3C2)CC1 | 2.26 |
| Cc1ccccc1C(=O)Nc1ccc([C@H]2OCC(=O)N(C)[C@@H]2CO)cc1 | 0.461 |
| CN(C)C(=O)c1cccnc1SCc1ccccc1Cl | 3.25 |
| CCOC(=O)c1nc(COc2ccc(CC(N)=O)cc2)no1 | -6.24 |
| COc1ccc2nnc(CCC(=O)Nc3nc4c(s3)CCCC4)n2n1 | -6.98 |
| CC(C)c1sc(Br)nc1C(=O)NCc1cccnc1 | 3.06 |
| Cc1nnsc1C(=O)NCc1nn(C)c2c1COCC2 | -0.543 |
| CCOCC(=O)NCC(CC)(OC)c1ccccc1 (configuration not stated) | -0.478 |
| O=C1CCC2(CCCN(C(=O)c3cccnc3)CC2)N1 (configuration not stated) | 6.56 |
| CCn1cc2c(n1)C(COCC1CC1)CN(C(=O)c1ccsc1)C2 (configuration not stated) | 18.6 |
| O=C(N1CCCC1)C12CC(CN1Cc1nccs1)C2 | -11.5 |
| CN1Cc2ccccc2CC2(CCN(c3ncc(F)cn3)CC2)C1=O | 6.59 |
| O=C(Cc1ccsc1)N1CCc2ccc(=O)n(CC3CC3)c2CC1 | 6.13 |
| CN1C(=O)CC(c2ccccc2)C12CCN(C(=O)c1ccc[nH]1)CC2 (configuration not stated) | 7.52 |
| O=C1CCC2(CCCN(c3ncc(F)cn3)CC2)N1Cc1ccccc1 (configuration not stated) | 2.87 |
| O=C(O)c1nnn(Cc2cccc(C(F)(F)F)c2)c1-c1ccccn1 | 2.27 |
| O=C(Cn1cc(C(=O)O)ccc1=O)NCc1ccc(F)c(Cl)c1 | -5.88 |
| CCC1=N[C@@]2(CC[C@@H]3CN(S(=O)(=O)CC)C[C@@H]32)C(=O)N1CC(C)C | -0.0582 |
| Cc1nn(Cn2ccc(C(=O)N3CCOCC3)n2)c(C)c1Cl | -0.112 |
| Cc1nn(C)c2cn(C(C)C(=O)NCc3cccnc3)nc12 (configuration not stated) | 5.55 |
| COc1cccc([C@@]2(O)CC[C@@H]3CN(C(=O)c4cn(C)nc4C)C[C@@H]32)c1 | 3.51 |

| Compound | cytotoxicity at 10 µM [%] |
| --- | --- |
| Oc1cc(C2CCCCN2CC2CC2)nc(-c2ccncc2)n1 (configuration not stated) | 9.77 |
| Cc1cc(N2CCC(Cc3ccncc3)C2)ncn1 (configuration not stated) | 0.328 |
| Cc1cc(N2CCC(Cc3cccnc3)C2)ncn1 (configuration not stated) | -2.15 |
| CC1(c2cc[nH]n2)CCN(C(=O)c2ccc(Cl)cc2)CC1 | 0.812 |
| COCCN1CCC(c2ncc(C(=O)N3CCOCC3)c(C)n2)CC1 | 1.36 |
| c1cc(N2CCCCC2)ccc1-c1noc(CN2CCOCC2)n1 | -1.59 |
| O=C(CC1CCCC1)N1CCC(c2cc3ncccc3c(O)n2)CC1 | -24.7 |
| COc1ccccc1Oc1cncc(C2CCCN(C)C2)n1 (configuration not stated) | -3.8 |
| CC(=O)N1CCCC(c2ccnc(N(C)C)n2)C1 (configuration not stated) | -16.2 |
| Cc1cnc(N)c(C(=O)C2CCN(C(=O)c3cnc(C)nc3C)CC2)c1 | -18 |
| CC(=O)N1CCC(c2ccnc(Nc3cncnc3)n2)CC1 | -33.2 |
| c1cnc2[nH]c(C3CCCC3)c(CN3CCCCC3)c2c1 | -26.9 |
| CN(CC(=O)Nc1cnn(-c2ccccc2S(C)(=O)=O)c1)C1CC1 | 0.315 |
| Cc1ccc(C2CSCCN2C(=O)c2ccncc2)cc1 (configuration not stated) | 2.96 |
| O=C(Nc1cccnc1)NC1(c2cccc(F)c2)CC1 | 1.41 |
| CC(C)OCCS(=O)(=O)NC1CCN(C2CCCC2)C1 (configuration not stated) | 1.68 |
| CN1CCOC(CNCC(=O)NCCc2ccc(F)cc2)C1 (configuration not stated) | 1.38 |
| CCc1nc(CC)n(CC(=O)N(CC)CC)n1 | 3.1 |
| CN(C)c1cc2c(nn1)CCN(C(=O)c1cc3c(s1)CCCC3)C2 | -6.3 |
| Cc1nc(-c2cnn(C)c2)sc1C(=O)NCc1cccc(CN(C)C)c1 | 2.46 |
| N#CC1(C(=O)N2CCC(Nc3cccnn3)CC2)CCCCC1 | 2.87 |
| CCOCCCC(=O)N1CCN(C(=O)Cc2cccc(OC)c2)CC1 | -1.86 |
| N#CCCNC(=O)CSc1cc(F)ccc1F | -3.74 |

| Compound | cytotoxicity at 10 µM [%] |
| --- | --- |
| Cc1nc(NC(=O)C(C)N2CCN(c3cnccn3)CC2)sc1C (configuration not stated) | 4.75 |
| CCNC(=O)CCN1CCCC1c1cccc2c1OCCO2 (configuration not stated) | -4 |
| CCOc1cc(CN(C)CC(C)(C)O)ccc1OC(F)F | 2.31 |
| CC(=O)N1CCN(C(=O)c2cnc(OC(C)C)c(Cl)c2)CC1 | -4.36 |
| COc1ccc(S(=O)(=O)NC(=O)c2c(C)noc2C(C)C)cc1OC | -2.23 |
| CCCC(=O)NCC(=O)NC1CC(C)(C)Cc2oc(C)cc21 (configuration not stated) | -4.32 |
| Cc1nccn1CCCNC(=O)C1CCCCN1Cc1ccncc1 (configuration not stated) | -8.18 |
| CCSc1ccc(NC(=O)NC(C)c2c(C)noc2C)cn1 (configuration not stated) | -3.69 |
| COc1ccc(CC(=O)N2CCC(c3n[nH]c(C4CC4)n3)CC2)cc1 | -14.6 |
| CCOc1ccc(NC(=O)N(CCC#N)Cc2ccccn2)cc1F | -6 |
| CCc1nc(CN2CCCCC2C(N)=O)cs1 (configuration not stated) | -7.96 |
| CC(C)c1nc(C2CCCN2c2ccnc(C3CCCC3)n2)no1 (configuration not stated) | 28.5 |
| Cc1c(C(=O)NCCC(=O)N2CCOCC2)oc2c(C)cccc12 | -1.96 |
| Cc1ccc(OCC(=O)N(C)Cc2ccc(F)cc2)cn1 | 7.88 |
| CC(=O)N1CCCC1c1nnc2n1CCCCC2 (configuration not stated) | 4.31 |
| CN(C)CC(=O)N1Cc2nc(C(=O)N3CCCN(C)CC3)oc2C1 | -105 |
| Cn1c2c(c(=O)n1C)CN(C(=O)c1cnccn1)CCC2 | -113 |
| CCNC(=O)C1CCN(c2nccc(C3CCCC3)n2)C1 (configuration not stated) | -5.6 |
| CN(CCn1cnc(-c2ccccc2)c1-c1ncc[nH]1)S(C)(=O)=O | 1.87 |
| O=C(c1ccc(C2CCCN2)s1)N1CC=CC1 (configuration not stated) | 1.33 |
| Cc1ccc(-c2nnc(CN3CCOCC(CO)C3)o2)n1C (configuration not stated) | -3.28 |
| Cc1ccccc1C(C(=O)O)N(C)CC1CCOCC1 (configuration not stated) | 3.88 |
| Cc1ccc(N2CC[C@]3(O)CCN(CCN4CCCC4=O)C[C@@H]3C2)nn1 | -10.1 |

| Compound | cytotoxicity at 10 µM [%] |
| --- | --- |
| Cc1[nH]ccc1C(=O)N1CCN(C)C2(CCC(=O)N(C)CC2)C1 (configuration not stated) | 5.95 |
| COc1ncccc1NC(=O)N(CC(C)C)C1CC1 | -0.874 |
| Cc1ccc(C)c(CS(=O)(=O)CC(=O)NCCCOC(C)C)c1 | -2.51 |
| CC(C(=O)NCCN1CCOCC1)n1cncn1 (configuration not stated) | -2.85 |
| O=C(CCS(=O)(=O)C1CCCC1)NCc1ccccc1Cn1cncn1 | -4.9 |
| Cc1nccn1-c1cc(CNC(=O)NCC2CCCO2)ccn1 (configuration not stated) | -7.9 |
| CC(C)CN1CC(C(=O)NCCOc2ccc3c(c2)OCO3)CC1=O (configuration not stated) | -1.39 |
| Cc1cc(C)n(C2CCCN(C(=O)c3ccc(N(C)C)nc3)C2)n1 (configuration not stated) | -4.26 |
| Cc1cc(C)n(CC2CCCN2C(=O)c2cncnc2C)n1 (configuration not stated) | -2.98 |
| Cc1noc(C(C)N2CCN(Cc3nc(C)c(C)o3)CC2)n1 (configuration not stated) | 0.397 |
| COCCN(Cc1nc2c(cnn2C)c(=O)[nH]1)C(C)c1ccccc1 (configuration not stated) | -1.47 |
| CC1CCN(Cc2ccc(CNC(=O)c3ccn(C)c(=O)c3)cc2)CC1 | -2.94 |
| Cn1ccc(C(=O)NCc2ccc(CN3CCCC3)cc2)cc1=O | -13.5 |
| CCc1nc2n(n1)CC(NCc1cnn(Cc3ccccc3)c1)CC2 (configuration not stated) | -10.4 |
| Cc1ccc(-n2cc(C(=O)N3CCCC(n4cccn4)C3)nn2)cc1 (configuration not stated) | -20.3 |
| O=C(NCCCn1ccnc1)NCC(c1ccco1)N1CCCC1 (configuration not stated) | -8.86 |
| CCn1cnnc1CNC(=O)N1CCN(Cc2ccco2)CC1 | -17.4 |
| CCc1nc(CN2CCCC(NCc3nc(C)c(C)o3)C2)no1 (configuration not stated) | -12.1 |
| O=C(CCc1nccs1)N1CCN(c2nccs2)CC1 | -21.8 |
| CC(C)c1nc(CN2CCOCC2)cs1 | -7.49 |
| CCc1nc(CN2CCCN(C(=O)C3CCOCC3)CC2)cs1 | -8.11 |
| O=C(O)c1csc(S(=O)(=O)Nc2cccc(OCC(F)(F)F)c2)c1 | -13.1 |
| Cc1cnn(CC2CN(Cc3cccc(OCC(N)=O)c3)CCO2)c1 (configuration not stated) | -7.18 |

| Compound | cytotoxicity at 10 µM [%] |
| --- | --- |
| CC(C)(O)CN1CCN(C(=O)c2cc(Cl)cc3cccnc23)CC1 | -7.93 |
| COc1ccc(F)cc1CN1CCCC(c2cc(C(N)=O)[nH]n2)C1 (configuration not stated) | 0.313 |
| CCN1CCCC(CNC(=O)C2(c3cccc(Cl)c3)CC2)C1 (configuration not stated) | -2.77 |
| O=C(c1cc(F)ccc1F)C1CCN(C(=O)c2ccc(=O)[nH]n2)CC1 | 3.42 |
| CC(C)COC(C)C(=O)NCc1ccc(OC(C)C)nc1 (configuration not stated) | 2.12 |
| Cc1nc(CN2CCCC(N(C)Cc3cscn3)C2)no1 (configuration not stated) | 16.8 |
| CC(=O)N1CCN(Cc2cccs2)CC2(CC(=O)N(C)C2)C1 (configuration not stated) | 1.7 |
| CC(C)N1CCc2nnc(COc3cncnc3)n2CC1 | 2.7 |
| CN(C)C(=O)N1CCC[C@]2(C(=O)N(C)C)CN(c3ccccn3)C[C@@H]2C1 | 7.13 |
| c1nc(CN2CCC3(CC2)COCCN3CC2CC2)c[nH]1 | -1.26 |
| CN(C)CCOCc1cncc2c1CCN(C1CCOC1)C2 (configuration not stated) | 9.68 |
| Cc1ccc(N2CCO[C@H]3[C@H](OCC(=O)N4CCCC4)CC[C@@H]32)cc1 | -1.03 |
| c1coc(CN2CCO[C@H]3[C@H](OCC4CC4)CC[C@@H]32)c1 | 5.22 |
| Cc1ccc(CN2CCC[C@@H]3CN(C(=O)c4ccco4)C[C@@H]32)o1 | 8.83 |
| CN(Cc1ccco1)[C@@H]1CN(C(=O)c2cnccn2)C[C@@H]2CCCO[C@@H]21 | 3.25 |
| c1cncc(OC[C@@H]2CCC[C@@]23CNCCO3)c1 | 10.5 |
| CNCCc1nc2cc(F)ccc2[nH]1 | 22 |
| CC(C)NC(=O)CC1CC2(CCN(CC3CC3)CC2)Oc2ccccc21 (configuration not stated) | -2.42 |
| Cn1ccc(CN2CCOCC23CCNCC3)n1 | 6.77 |
| O=C(CN1C[C@H]2CC(OCc3ccccc3)C[C@H]2C1)N1CCOCC1 (some centres not stated) | -9.92 |
